Assay results: ChEMBL document CHEMBL3044849, “Synthesis and insecticidal activities of novel N-sulfenyl-N'-tert-butyl-N,N'-diacylhydrazines. 1. N-alkoxysulfenate derivatives” (2007)
≈ marks a conversion by molar mass, not a printed value.

Columns and labels:
Type in all cases: functional
Mythimna separata [1] = assay: Stomach toxicity against fourth-instar larval stage of Mythimna separata (Oriental armyworm) in compound-pretreated corn leaves assessed as mortality at 10 mg/kg at 25+/-1 degC measured after 4 days
Mythimna separata [2] = assay: Stomach toxicity against fourth-instar larval stage of Mythimna separata (Oriental armyworm) in compound-pretreated corn leaves assessed as mortality at 50 mg/kg at 25+/-1 degC measured after 4 days
Mythimna separata [3] = assay: Stomach toxicity against fourth-instar larval stage of Mythimna separata (Oriental armyworm) in compound-pretreated corn leaves assessed as mortality at 25 mg/kg at 25+/-1 degC measured after 4 days
Mythimna separata [4] = assay: Stomach toxicity against fourth-instar larval stage of Mythimna separata (Oriental armyworm) in compound-pretreated corn leaves assessed as mortality at 2.5 mg/kg at 25+/-1 degC measured after 4 days
Spodoptera exigua [5] = assay: Stomach toxicity against third-instar larval stage of Spodoptera exigua in cabbage leaves assessed as mortality at 25 +/-1 degC treated for 3 secs before larval infestation measured after 3 days by leaf-dip method; settings: for LC50: Spodoptera exigua, Instar larval stage, 72 h
Outline: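 Leaf-dip assay: fresh cabbage leaf discs (5 cm × 3 cm) were dipped 3 s in test solution and air-dried, then placed singly in boxes with five third-instar beet armyworm larvae per disc. Water- and acetone-treated leaves served as controls. Held at 25 ± 1 °C; percentage mortality was read 3 days after treatment, in triplicate.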

Spodoptera exigua [6] = assay: Toxic ratio of RH-5992 LC50 to compound LC50 for third-instar larval stage of Spodoptera exigua measured after 3 days by leaf-dip method
Mythimna separata [7] = assay: Contact toxicity against fourth-instar larval stage of Mythimna separata (Oriental armyworm) assessed as mortality at 25 +/-1 degC applied topically on the thoracic tergite measured per larva after 96 hr
Outline: (§1)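 Oriental armyworm fourth-instar larvae each received 0.306 µL of acetone dilution at varying concentrations on the thoracic tergite via platinum loop. Acetone-only control. Larvae were returned to rearing conditions at 25 ± 1 °C and mortality was scored 96 h after treatment. LD50 and LD90 were derived from triplicate treatments; ratios use reference over test values.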

Spodoptera exigua [8] = assay: Toxic ratio of RH-5992 LC90 to compound LC90 for third-instar larval stage of Spodoptera exigua measured after 3 days by leaf-dip method
Mythimna separata [9] = assay: Stomach toxicity against fourth-instar larval stage of Mythimna separata (Oriental armyworm) in compound-pretreated corn leaves assessed as mortality at 5 mg/kg at 25+/-1 degC measured after 4 days
Mythimna separata [10] = assay: Toxic ratio of RH-5992 LD50 to compound LD50 for fourth-instar larval stage of Mythimna separata (Oriental armyworm) measured after 96 hr; outline: as §1
Ostrinia furnacalis = assay: Contact toxicity against fourth-instar larval stage of Ostrinia furnacalis (Asian corn borer) assessed as mortality at 25 +/-1 degC applied topically on the thoracic tergite measured per gm of larva after 48 hr
Outline: (§2)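 Fourth-instar larvae of tobacco cutworm, Asian corn borer and cotton bollworm were used. Compounds in acetone at five to seven concentrations; 1 µL applied to the thoracic tergite by automatic microapplicator. Acetone-only control. Usually 40 insects per dose, four replicates, kept under rearing conditions at 25 ± 1 °C. Mortality at 48 h gave LD50; ratios use reference LD50 over test LD50.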

Spodoptera litura = assay: Contact toxicity against fourth-instar larval stage of Spodoptera litura assessed as mortality at 25 +/-1 degC applied topically on the thoracic tergite measured per gm of larva after 48 hr; outline: as §2
Helicoverpa armigera = assay: Contact toxicity against fourth-instar larval stage of Helicoverpa armigeraassessed as mortality at 25 +/-1 degC applied topically on the thoracic tergite measured per gm of larva after 48 hr; outline: as §2
Mythimna separata [11] = assay: Toxic ratio of RH-5992 LD90 to compound LD90 for fourth-instar larval stage of Mythimna separata (Oriental armyworm) measured after 96 hr; outline: as §1
Mythimna separata [12] = assay: Stomach toxicity against fourth-instar larval stage of Mythimna separata (Oriental armyworm) in compound-pretreated corn leaves assessed as mortality at 100 mg/kg at 25+/-1 degC measured after 4 days

Compound	mortality at 10 mg/kg (Mythimna separata [1]) [%]	mortality at 50 mg/kg (Mythimna separata [2]) [%]	mortality at 25 mg/kg (Mythimna separata [3]) [%]	mortality at 2.5 mg/kg (Mythimna separata [4]) [%]	mortality at 5 mg/kg (Mythimna separata [9]) [%]	also measured
COSN(C(=O)c1ccccc1)N(C(=O)c1ccccc1)C(C)(C)C	0	100	100			
CCc1ccc(C(=O)N(SOC)N(C(=O)c2cc(C)cc(C)c2)C(C)(C)C)cc1	100		100	100	100	LC90 (Spodoptera exigua [5]): 524.29 µg/mL (≈ 1260 µM); LC50 (Spodoptera exigua [5]): 24.4 µg/mL (≈ 58.7 µM); RatioLC50 (Spodoptera exigua [6]): 3.4; LD50 (Mythimna separata [7]): 0.0195 µg; LD90 (Mythimna separata [7]): 0.0479 µg; Ratio (Spodoptera exigua [8]): 5.1; Ratio (Mythimna separata [10]): 141; LD50 (Ostrinia furnacalis): 44.961 µg; LD50 (Spodoptera litura): 16.061 µg; LD50 (Helicoverpa armigera): 73.907 µg; Ratio (Mythimna separata [11]): 154
CCOSN(C(=O)c1ccc(CC)cc1)N(C(=O)c1cc(C)cc(C)c1)C(C)(C)C	100	100	100	70	100	
CCCOSN(C(=O)c1ccc(CC)cc1)N(C(=O)c1cc(C)cc(C)c1)C(C)(C)C	100	100	100	80	90	
CCc1ccc(C(=O)N(SOC(C)C)N(C(=O)c2cc(C)cc(C)c2)C(C)(C)C)cc1	100	100	100	50	100	
CCCCOSN(C(=O)c1ccc(CC)cc1)N(C(=O)c1cc(C)cc(C)c1)C(C)(C)C	100	100	100	90	100	
CCc1ccc(C(=O)N(SOCC(C)C)N(C(=O)c2cc(C)cc(C)c2)C(C)(C)C)cc1				80	100	
CCc1ccc(C(=O)N(SOC(C)(C)C)N(C(=O)c2cc(C)cc(C)c2)C(C)(C)C)cc1	100	100	100	60	70	
CCCCCOSN(C(=O)c1ccc(CC)cc1)N(C(=O)c1cc(C)cc(C)c1)C(C)(C)C				100	100	
CCc1ccc(C(=O)N(SOC(C)(C)CC)N(C(=O)c2cc(C)cc(C)c2)C(C)(C)C)cc1				70	80	
CCc1ccc(C(=O)N(SOCc2ccccc2)N(C(=O)c2cc(C)cc(C)c2)C(C)(C)C)cc1				70	90	
CCc1ccc(C(=O)N(SOCCc2ccccc2)N(C(=O)c2cc(C)cc(C)c2)C(C)(C)C)cc1				50	90	
CCc1ccc(C(=O)N(SOCCF)N(C(=O)c2cc(C)cc(C)c2)C(C)(C)C)cc1				70	100	
CCc1ccc(C(=O)N(SOCC(F)(F)F)N(C(=O)c2cc(C)cc(C)c2)C(C)(C)C)cc1				90	100	
CCc1ccc(C(=O)N(SOCCOC)N(C(=O)c2cc(C)cc(C)c2)C(C)(C)C)cc1				70	90	
CCOCCOSN(C(=O)c1ccc(CC)cc1)N(C(=O)c1cc(C)cc(C)c1)C(C)(C)C				90	100	
COSN(C(=O)c1ccc2c(c1C)OC(C)C2)N(C(=O)c1cc(C)cc(C)c1)C(C)(C)C (stereo not drawn)				80		
CCOSN(C(=O)c1ccccc1)N(C(=O)c1ccccc1)C(C)(C)C		85	0			mortality at 100 mg/kg (Mythimna separata [12]): 100%
CCCOSN(C(=O)c1ccccc1)N(C(=O)c1ccccc1)C(C)(C)C	10	90	50			
CC(C)OSN(C(=O)c1ccccc1)N(C(=O)c1ccccc1)C(C)(C)C	10	100	100			
CC(C)(C)OSN(C(=O)c1ccccc1)N(C(=O)c1ccccc1)C(C)(C)C	10	100	100			
Cc1cc(C)cc(C(=O)N(NC(=O)c2ccc3c(c2C)OC(C)C3)C(C)(C)C)c1 (stereo not drawn) [FUXIAN]				90	100	
CC(C)(C)N(NC(=O)c1ccccc1)C(=O)c1ccccc1 [RH-5849]	0	100	70			
CCc1ccc(C(=O)NN(C(=O)c2cc(C)cc(C)c2)C(C)(C)C)cc1 [TEBUFENOZIDE]	100			55	95	LC90 (Spodoptera exigua [5]): 2648.6 µg/mL (≈ 7510 µM); LC50 (Spodoptera exigua [5]): 83.4 µg/mL (≈ 237 µM); RatioLC50 (Spodoptera exigua [6]): 1; LD50 (Mythimna separata [7]): 0.0275 µg; LD90 (Mythimna separata [7]): 0.0739 µg; Ratio (Spodoptera exigua [8]): 1; Ratio (Mythimna separata [10]): 100; LD50 (Ostrinia furnacalis): 59.414 µg; LD50 (Spodoptera litura): 527.12 µg; LD50 (Helicoverpa armigera): 1311.9 µg; Ratio (Mythimna separata [11]): 100
